From PubChem
BB579 growth dn – yeast BB579 growth reduction in restrictive medium; S. cerevisiae BB579 growth, OD615, 48 h; AID 804; actives 0.51% (n = 140,000); inhibition, % at 10 µM;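 active = inhibition above a set limit, 3 SD over the mean compound inhibition, cut at about 44% in these data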
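Test system: S. cerevisiae DeaD strain BB579 yeast; Medium: restrictive CSMM-D medium; Compound: one dose, 10 µM compound with 0.25% DMSO; Incubation: 4 h cell preincubation, 48 h compound exposure, 30 °C humidified; Signal: OD at 615 nm; Benchmarks: amphotericin B at 10 µg/mL as positive control.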
Yeast lifespan up – yeast lifespan extension; inhibition of the nicotinamide effect, % at 10 µM; AID 775; actives 0.68% (n = 130,000); S. cerevisiae growth with nicotinamide, OD615; deaD strain in restrictive glucose medium;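 active = inhibition above a set limit, placed 3 SD over the median of all compounds, cut at about 26% in these data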;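 also: 0% = nicotinamide-treated wells and 100% = cells grown without nicotinamide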
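Measured by: optical density (absorbance) at 615 nm; System: modified budding yeast, DeaD strain; Medium: restrictive CSMM-D dextrose medium; Timing: 4 h preincubation then 48 h treatment at 30 °C.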
PostGolgi ctrl – growth of the yeast control strain, post-Golgi counter-screen | efflux-deficient yeast background strain, growth absorbance A615, 16 h | inhibition, % at 10 µM | actives 5% (n = 98,000) | AID 738
PostGolgi yeast – growth inhibition of a yeast mutant, post-Golgi transport screen; post-Golgi transport phenotypic cell assay; inhibition, % at 10 µM; actives 0.9% (n = 98,000); AID 739;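 also: yeast cells grown in 1536-well plates; yeast grown about 18 h at 30C before absorbance read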
The depositor's hits bear a star; . = no result given. Many of the other results were omitted from the sample, so hits are more common in it than they were. Rule as the data show it, unless noted: active = inhibition above about 30%; inactive = the rest.

SMILES | BB579 growth dn | Yeast lifespan up | PostGolgi ctrl | PostGolgi yeast
C=CCc1c(C)nc2c(C(=O)O)cnn2c1C | -40 | -24 | 31* | 7
OC(CN1CCN(c2ccccn2)CC1)Cn1c2ccc(Cl)cc2c2cc(Cl)ccc21 (centres undefined) | 99* | -27 | 97* | 97*
Cc1cccc(-n2nnc(C(=O)NCc3ccc4c(c3)OCO4)c2N)c1 | -67 | -13 | 9 | -3
CC(C)CC(c1nnnn1C(C)C)N1CCN(c2cccc(Cl)c2)CC1 (centres undefined) | -52 | 0 | 73* | 4
CCn1nc([N+](=O)[O-])c(C(C#N)c2nc3cc(C(F)(F)F)ccc3s2)c(Cl)c1=O (centres undefined) | -13 | -13 | 36* | 17
Cc1ccc(C)c(Cc2c(C)nc3c(C(=O)NCc4ccc5c(c4)OCO5)cnn3c2C)c1 | -24 | 0 | 57* | 4
CCCCC(=O)NC(=S)Nc1cccc(Cl)c1N1CCCCC1 | -47 | 29* | . | .
COc1cccc(-c2csc(N3CCN(C(=O)C4CCCCC4)CC3)n2)c1 | -33 | -1 | 38* | -3
COc1cccc(-n2cnc3sc(C)c(C)c3c2=O)c1 | -34 | 0 | . | .
Cc1ccc(OCC(=O)NNC(=O)C(=O)N2CCCC2)c(C)c1 | 2 | 2 | . | .
O=c1cc(-c2ccccc2)[nH]c2cc(Cl)ccc12 | -39 | 5 | . | .
N#CCSc1nnc(COc2cccc3ccccc23)n1-c1cccc(Cl)c1 | -89 | -6 | 54* | -10
CCc1cc2c(=O)c(Oc3ccccc3)c(C)oc2cc1O | -42 | 69* | 7 | -4
Cc1ccc(/C=C2\SC(=S)N(CCCC(=O)Nc3nccs3)C2=O)cc1 | -9 | 5 | . | .
CC12CCC(C(=O)NCc3ccccc3)(OC1=O)C2(C)C (centres undefined) | 20 | -6 | 6 | -2
Cc1cc(C(=O)COC(=O)c2ccc[nH]c2=O)c(C)n1-c1ccc(F)cc1 | 54* | 17 | . | .
Oc1ccc(Br)cc1-c1nc2cnccn2c1NC1CCCC1 | -39 | -31 | 63* | 6
O=C(N/N=C/c1c(F)cccc1Cl)c1ccc(Cn2cc(Br)cn2)o1 | -14 | 1 | . | .
COc1ccc(-n2cnc3c(cnn3CCC#N)c2=N)cc1 | -19 | -10 | -1 | -8
CC1CCCN(c2nc3c(c(=O)[nH]c(=O)n3C)n2CCCc2ccccc2)C1 (centres undefined) | -31 | 4 | 35* | 3
Cc1ccc(CSc2nc3c(c(SCC(=O)O)n2)CCCC3)cc1 | -9 | -7 | 9 | 17
O=C(NN1C(=O)c2ccccc2NC1c1ccccc1OCc1ccccc1)c1ccncc1 (centres undefined) | -41 | 29* | 4 | -1
O=C(Nc1ccc(Cl)c(Cl)c1)C1=Cc2ccccc2OC1 | -55 | -8 | 42* | 9
C(=N\Nc1ncnc2sc3c(c12)CCC3)/c1cccs1 | -32 | -17 | 34* | 19
COc1ccc(C)cc1NC(=O)CN1CCN(S(=O)(=O)c2ccc(Cl)cc2)CC1 | -48 | -1 | 50* | 16
SMILES | BB579 growth dn | Yeast lifespan up | PostGolgi ctrl | PostGolgi yeast
CCO/N=C(/c1nonc1N)N1CCN(c2ccc([N+](=O)[O-])cc2)CC1 | -30 | -6 | 4 | 15
O=C(CN1CCN(S(=O)(=O)c2ccc(F)cc2)CC1)Nc1ccc2c(c1)OCCO2 | -31 | -10 | 14 | -1
N=c1c2c(-c3ccccc3)c(-c3ccccc3)n(Cc3ccco3)c2ncn1Cc1ccccc1 | -41 | 41 | 34* | 75*
Cc1nc([N+](=O)[O-])nn1C12CC3CC(CC(Cl)(C3)C1)C2 | -9 | 3 | . | .
COc1ccc(NC(=O)Cc2coc3ccc4ccccc4c23)cc1S(=O)(=O)N1CCOCC1 | -38 | 5 | . | .
Cc1ccc(-c2noc(CCC(=O)NCCN3CCc4ccccc4C3)n2)cc1 | -29 | 14 | -1 | -6
CCOC(=O)c1sc(/N=C/c2c(O)ccc3ccccc23)cc1C | -30 | 12 | . | .
Cc1cc(C(=O)COC(=O)c2ccc[nH]c2=O)c(C)n1-c1ccccc1 | 59* | 22 | . | .
N#CCSc1nnc(COc2cccc3ccccc23)n1-c1ccccc1 | -7 | -6 | 31* | -8
Oc1ccccc1-c1nc(/C=C/c2ccccc2)nn1-c1ccccc1 | -23 | -4 | . | .
CC(C)OCCCn1c(=S)[nH]c2cc3c(cc2c1=O)OCO3 | -20 | -6 | 4 | -4
CCCCCCC(=O)N1CCC(c2nc3c(nnn3Cc3ccccc3Cl)c(=O)[nH]2)CC1 | -55 | 54 | 8 | -4
CCOC(=O)c1ccc(N=c2sc(C(=O)OC)cc(=O)n2C2CC2)cc1 | -31 | -15 | 33* | 5
